# How the values were obtained:
# Format in all cases: functional
# [1] = tested on: M14; experiment: Growth inhibition of human M14 cells assessed as cell growth at 10 uM incubated for 48 hrs by sulforhodamine B assay relative to control; conditions: read-out: Activity
# Summary of the method: (§1)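 Submitted to the NCI Developmental Therapeutics Program for the NCI60 human tumour cell line panel. First screen at a single 10 µM concentration. Read-out is growth relative to untreated control cells set at 100%.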
# [2] = tested on: HT-29; experiment: Growth inhibition of human HT-29 cells assessed as cell growth at 10 uM incubated for 48 hrs by sulforhodamine B assay relative to control; conditions: read-out: Activity; summary of the method: as §1
# [3] = tested on: TK-10; experiment: Growth inhibition of human TK-10 cells assessed as cell growth at 10 uM incubated for 48 hrs by sulforhodamine B assay relative to control; conditions: read-out: Activity
# Summary of the method: (§2)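 Run by the NCI Developmental Therapeutics Program as part of its 60-line human tumour panel. Each compound tested at a single 10 µM dose. Growth expressed as % relative to untreated control cells (100%).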
# [4] = tested on: MOLT-4; experiment: Growth inhibition of human MOLT-4 cells assessed as cell growth at 10 uM incubated for 48 hrs by sulforhodamine B assay relative to control; conditions: read-out: Activity; summary of the method: as §1
# [5] = tested on: UACC-257; experiment: Growth inhibition of human UACC-257 cells assessed as cell growth at 10 uM incubated for 48 hrs by sulforhodamine B assay relative to control; conditions: read-out: Activity; summary of the method: as §2
# [6] = tested on: MDA-MB-468; experiment: Growth inhibition of human MDA-MB-468 cells assessed as cell growth at 0.01 uM incubated for 48 hrs by sulforhodamine B assay relative to control; conditions: read-out: Activity
# [7] = tested on: HOP-62; experiment: Growth inhibition of human HOP-62 cells assessed as cell growth at 10 uM incubated for 48 hrs by sulforhodamine B assay relative to control; conditions: read-out: Activity; summary of the method: as §1
# [8] = tested on: Malme-3M; experiment: Growth inhibition of human Malme-3M cells assessed as cell growth at 0.01 uM incubated for 48 hrs by sulforhodamine B assay relative to control; conditions: read-out: Activity
# [9] = tested on: CAKI-1; experiment: Growth inhibition of human CAKI-1 cells assessed as cell growth at 10 uM incubated for 48 hrs by sulforhodamine B assay relative to control; conditions: read-out: Activity
# Summary of the method: (§3)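 NCI Developmental Therapeutics Program NCI60 panel. Compounds that were active in the 10 µM one-dose screen went on to dose–response testing. Growth at each concentration is expressed relative to untreated control (100%). GI50 (concentration giving 50% of maximal inhibition of proliferation) and TGI (concentration giving total growth inhibition) were derived from the curves.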
# [10] = tested on: 786-0; experiment: Growth inhibition of human 786-0 cells assessed as cell growth at 10 uM incubated for 48 hrs by sulforhodamine B assay relative to control; conditions: read-out: Activity; summary of the method: as §3
# [11] = tested on: UO-31; experiment: Growth inhibition of human UO-31 cells assessed as cell growth at 10 uM incubated for 48 hrs by sulforhodamine B assay relative to control; conditions: read-out: Activity; summary of the method: as §2
# [12] = tested on: SF-539; experiment: Growth inhibition of human SF-539 cells incubated for 48 hrs by sulforhodamine B assay; conditions: for CC50: read-out: LC50 (the source's name)
# Summary of the method: (§4)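 NCI DTP 60-line human tumour panel. Dose-response curves were run only for ligands active in the initial 10 µM screen. GI50 (concentration giving 50% of maximal inhibition of proliferation) and TGI (concentration giving total growth inhibition) were derived from these curves.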
# [13] = tested on: SK-OV-3; experiment: Growth inhibition of human SK-OV-3 cells assessed as cell growth at 10 uM incubated for 48 hrs by sulforhodamine B assay relative to control; conditions: read-out: Activity; summary of the method: as §2
# [14] = tested on: SN12C; experiment: Growth inhibition of human SN12C cells assessed as cell growth at 10 uM incubated for 48 hrs by sulforhodamine B assay relative to control; conditions: read-out: Activity; summary of the method: as §2
# [15] = tested on: BT-549; experiment: Growth inhibition of human BT-549 cells assessed as cell growth at 100 uM incubated for 48 hrs by sulforhodamine B assay relative to control; conditions: read-out: Activity
# [16] = tested on: KM12; experiment: Growth inhibition of human KM12 cells assessed as cell growth at 10 uM incubated for 48 hrs by sulforhodamine B assay relative to control; conditions: read-out: Activity; summary of the method: as §1
# [17] = tested on: HCT-15; experiment: Growth inhibition of human HCT-15 cells assessed as cell growth at 10 uM incubated for 48 hrs by sulforhodamine B assay relative to control; conditions: read-out: Activity; summary of the method: as §1
# [18] = tested on: HCT-116; experiment: Growth inhibition of human HCT-116 cells assessed as cell growth at 10 uM incubated for 48 hrs by sulforhodamine B assay relative to control; conditions: read-out: Activity; summary of the method: as §1
# [19] = tested on: NCI-H522; experiment: Growth inhibition of human NCI-H522 cells assessed as cell growth at 10 uM incubated for 48 hrs by sulforhodamine B assay relative to control; conditions: read-out: Activity; summary of the method: as §1
# [20] = tested on: NCI-H522; experiment: Growth inhibition of human NCI-H522 cells assessed as cell growth at 1 uM incubated for 48 hrs by sulforhodamine B assay relative to control; conditions: read-out: Activity
# [21] = tested on: RXF 393; experiment: Growth inhibition of human RXF 393 cells assessed as cell growth at 10 uM incubated for 48 hrs by sulforhodamine B assay relative to control; conditions: read-out: Activity; summary of the method: as §2
# [22] = tested on: NCI-H460; experiment: Growth inhibition of human NCI-H460 cells assessed as cell growth at 10 uM incubated for 48 hrs by sulforhodamine B assay relative to control; conditions: read-out: Activity; summary of the method: as §1
# [23] = tested on: SK-OV-3; experiment: Growth inhibition of human SK-OV-3 cells incubated for 48 hrs by sulforhodamine B assay; conditions: for CC50: read-out: LC50 (the source's name); summary of the method: as §4
# [24] = tested on: SK-MEL-2; experiment: Growth inhibition of human SK-MEL-2 cells assessed as cell growth at 10 uM incubated for 48 hrs by sulforhodamine B assay relative to control; conditions: read-out: Activity; summary of the method: as §2
# [25] = tested on: TK-10; experiment: Growth inhibition of human TK-10 cells assessed as cell growth at 1 uM incubated for 48 hrs by sulforhodamine B assay relative to control; conditions: read-out: Activity
# [26] = tested on: Malme-3M; experiment: Growth inhibition of human Malme-3M cells assessed as cell growth at 10 uM incubated for 48 hrs by sulforhodamine B assay relative to control; conditions: read-out: Activity; summary of the method: as §1
# [27] = tested on: NCI-H226; experiment: Growth inhibition of human NCI-H226 cells assessed as cell growth at 10 uM incubated for 48 hrs by sulforhodamine B assay relative to control; conditions: read-out: Activity; summary of the method: as §1
# [28] = tested on: SK-MEL-5; experiment: Growth inhibition of human SK-MEL-5 cells assessed as cell growth at 10 uM incubated for 48 hrs by sulforhodamine B assay relative to control; conditions: read-out: Activity; summary of the method: as §2
# [29] = tested on: SNB-19; experiment: Growth inhibition of human SNB-19 cells assessed as cell growth at 10 uM incubated for 48 hrs by sulforhodamine B assay relative to control; conditions: read-out: Activity; summary of the method: as §2
# [30] = tested on: NCI-H460; experiment: Growth inhibition of human NCI-H460 cells assessed as cell growth at 1 uM incubated for 48 hrs by sulforhodamine B assay relative to control; conditions: read-out: Activity
# [31] = tested on: A498; experiment: Growth inhibition of human A498 cells assessed as cell growth at 10 uM incubated for 48 hrs by sulforhodamine B assay relative to control; conditions: read-out: Activity; summary of the method: as §3
# [32] = tested on: BT-549; experiment: Growth inhibition of human BT-549 cells assessed as cell growth at 10 uM incubated for 48 hrs by sulforhodamine B assay relative to control; conditions: read-out: Activity
# Summary of the method: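 NCI Developmental Therapeutics Program NCI60 human tumour cell line panel, one-dose primary screen with every compound at 10 µM. Growth is expressed as % of untreated control cells (100%).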
# [33] = tested on: SNB-75; experiment: Growth inhibition of human SNB-75 cells assessed as cell growth at 10 uM incubated for 48 hrs by sulforhodamine B assay relative to control; conditions: read-out: Activity; summary of the method: as §2
# [34] = tested on: SR; experiment: Growth inhibition of human SR cells assessed as cell growth at 10 uM incubated for 48 hrs by sulforhodamine B assay relative to control; conditions: read-out: Activity; summary of the method: as §2
Compound,growth at 10 µM [1] [%],growth at 10 µM [2] [%],growth at 10 µM [3] [%],growth at 10 µM [4] [%],growth at 10 µM [5] [%],growth at 0.01 µM [6] [%],growth at 10 µM [7] [%],growth at 0.01 µM [8] [%],growth at 10 µM [9] [%],growth at 10 µM [10] [%],growth at 10 µM [11] [%],GI50 [12] [µM],TGI [12] [µM],CC50 [12] [µM],growth at 10 µM [13] [%],growth at 10 µM [14] [%],growth at 100 µM [15] [%],growth at 10 µM [16] [%],growth at 10 µM [17] [%],growth at 10 µM [18] [%],also measured
Cc1cc(C)c(NC(=O)c2sc3nc4c(cc3c2N)CN(Cc2ccccc2)CC4)c(C)c1,17,3,31,21,44,99,46,106,18,23,37,2.44,7.79,> 100,36,36,-9,15,12,16,growth at 10 µM [19]: -13%; growth at 1 µM [20]: 66%; growth at 10 µM [21]: 5%; growth at 10 µM [22]: 7%; GI50 [23]: 5.35 µM; TGI [23]: > 100 µM; CC50 [23]: > 100 µM; growth at 10 µM [24]: 34%; growth at 1 µM [25]: 95%; growth at 10 µM [26]: 28%; growth at 10 µM [27]: 36%; growth at 10 µM [28]: 3%; growth at 10 µM [29]: 44%; growth at 1 µM [30]: 96%; growth at 10 µM [31]: -7%; growth at 10 µM [32]: 30%
CN1CCc2nc3sc(C(N)=O)c(N)c3c(-c3cccs3)c2C1,11,7,1,9,10,86,1,104,11,19,11,2.35,6.79,> 100,15,11,-8,7,10,6,growth at 10 µM [33]: -10%; growth at 10 µM [19]: 9%; growth at 1 µM [20]: 86%; growth at 10 µM [21]: -43%; growth at 10 µM [22]: 6%; GI50 [23]: 3.35 µM; TGI [23]: > 100 µM; CC50 [23]: > 100 µM; growth at 10 µM [24]: -28%; growth at 1 µM [25]: 103%; growth at 10 µM [26]: 16%; growth at 10 µM [34]: -11%; growth at 10 µM [27]: 11%; growth at 10 µM [28]: -25%; growth at 10 µM [29]: 19%; growth at 1 µM [30]: 108%; growth at 10 µM [31]: -15%; growth at 10 µM [32]: 10%
Cc1cccc(NC(=O)c2sc3nc4c(cc3c2N)C(=O)CCC4)c1,4,-1,57,42,37,93,8,91,26,15,41.2,0.167,0.462,≥ 100,3,35,-11,13,18,20,growth at 10 µM [33]: 4.87%; growth at 10 µM [19]: -22%; growth at 1 µM [20]: -35%; growth at 10 µM [21]: -10%; growth at 10 µM [22]: 5%; GI50 [23]: 0.251 µM; TGI [23]: > 100 µM; CC50 [23]: > 100 µM; growth at 10 µM [24]: 13%; growth at 1 µM [25]: 45%; growth at 10 µM [26]: 14%; growth at 10 µM [27]: 43%; growth at 10 µM [28]: 6%; growth at 10 µM [29]: 29%; growth at 1 µM [30]: 8%; growth at 10 µM [31]: -12.2%; growth at 10 µM [32]: 32%
